# Measured values: ChEMBL document CHEMBL1914420, “Investigation of the pyrazinones as PDE5 inhibitors: evaluation of regioisomeric projections into the solvent region” (Bioorg Med Chem Lett, 2011)
# System: not listed separately
# Test: Inhibition of PDE10
# Details: not given
row,SMILES,IC50 [nM]
1,CCCOCCn1c(=O)nc(NC2CCC(O)CC2)c2nnc(-c3ccc(OC)nc3)cc21 (stereo not drawn),> 2000

# System: not listed separately
# Test: Clearance in dog at 2 mg/kg
# Format: ADME, organism-based, Canis lupus familiaris
# Design: dose 2 mg/kg
# Details: in vivo
# Summary of the method: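 Clearance in mL/min/kg after a 2 mpk dose (n = 3) in vehicle 70% PEG400/20% 0.05 M citrate buffer/10% ethanol, pH 5.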
row,SMILES,clearance [mL/min/kg]
1,CCCOCCn1c(=O)nc(NC2CCC(O)CC2)c2nnc(-c3ccc(OC)nc3)cc21 (stereo not drawn),1.6
2,CCCOCCn1c(=O)c(NC2CCC(O)CC2)nc2cnc(-c3ccc(OC)nc3)cc21 (stereo not drawn),5.5

# System: not listed separately
# Test: Inhibition of PDE2
# Details: not given
row,SMILES,IC50 [nM]
1,CCCOCCn1c(=O)nc(NC2CCC(O)CC2)c2nnc(-c3ccc(OC)nc3)cc21 (stereo not drawn),> 2000

# Biological target: Dual specificity calcium/calmodulin-dependent 3',5'-cyclic nucleotide phosphodiesterase 1B (Homo sapiens, UniProt Q01064)
# Test: Inhibition of PDE1B
# Details: not given
row,SMILES,IC50 [nM]
1,CCCOCCn1c(=O)nc(NC2CCC(O)CC2)c2nnc(-c3ccc(OC)nc3)cc21 (stereo not drawn),> 2000

# System: not listed separately
# Test: Selectivity ratio of IC50 for PDE6 to IC50 for PDE5
# Details: not given
# Summary of the method: (§1)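 Fold selectivity calculated as PDE11 IC50/PDE5 IC50 or PDE6 IC50/PDE5 IC50, with IC50 values in nM.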
row,Ratio IC50,SMILES
1,675,CCCOCCn1c(=O)nc(NC2CCC(O)CC2)c2cnc(-c3ccc(OC)nc3)cc21 (stereo not drawn)
2,158,CCCOCCn1c(=O)c(NCCN2CCOCC2)nc2cnc(-c3ccc(OC)nc3)cc21
3,200,CCCOCCn1c(=O)c(NC2CCC(O)CC2)nc2cnc(-c3ccc(OC)nc3)cc21 (stereo not drawn)

row,SMILES,Ratio IC50
1,CCCOCCn1c(=O)nc(NC2CCC(O)CC2)c2nnc(-c3ccc(OC)nc3)cc21 (stereo not drawn),108

# Biological target: cGMP-inhibited 3',5'-cyclic phosphodiesterase 3A (Homo sapiens, UniProt Q14432)
# Test: Inhibition of PDE3A
# Details: not given
# Sequence of cGMP-inhibited 3',5'-cyclic phosphodiesterase 3A (Q14432 whole entry): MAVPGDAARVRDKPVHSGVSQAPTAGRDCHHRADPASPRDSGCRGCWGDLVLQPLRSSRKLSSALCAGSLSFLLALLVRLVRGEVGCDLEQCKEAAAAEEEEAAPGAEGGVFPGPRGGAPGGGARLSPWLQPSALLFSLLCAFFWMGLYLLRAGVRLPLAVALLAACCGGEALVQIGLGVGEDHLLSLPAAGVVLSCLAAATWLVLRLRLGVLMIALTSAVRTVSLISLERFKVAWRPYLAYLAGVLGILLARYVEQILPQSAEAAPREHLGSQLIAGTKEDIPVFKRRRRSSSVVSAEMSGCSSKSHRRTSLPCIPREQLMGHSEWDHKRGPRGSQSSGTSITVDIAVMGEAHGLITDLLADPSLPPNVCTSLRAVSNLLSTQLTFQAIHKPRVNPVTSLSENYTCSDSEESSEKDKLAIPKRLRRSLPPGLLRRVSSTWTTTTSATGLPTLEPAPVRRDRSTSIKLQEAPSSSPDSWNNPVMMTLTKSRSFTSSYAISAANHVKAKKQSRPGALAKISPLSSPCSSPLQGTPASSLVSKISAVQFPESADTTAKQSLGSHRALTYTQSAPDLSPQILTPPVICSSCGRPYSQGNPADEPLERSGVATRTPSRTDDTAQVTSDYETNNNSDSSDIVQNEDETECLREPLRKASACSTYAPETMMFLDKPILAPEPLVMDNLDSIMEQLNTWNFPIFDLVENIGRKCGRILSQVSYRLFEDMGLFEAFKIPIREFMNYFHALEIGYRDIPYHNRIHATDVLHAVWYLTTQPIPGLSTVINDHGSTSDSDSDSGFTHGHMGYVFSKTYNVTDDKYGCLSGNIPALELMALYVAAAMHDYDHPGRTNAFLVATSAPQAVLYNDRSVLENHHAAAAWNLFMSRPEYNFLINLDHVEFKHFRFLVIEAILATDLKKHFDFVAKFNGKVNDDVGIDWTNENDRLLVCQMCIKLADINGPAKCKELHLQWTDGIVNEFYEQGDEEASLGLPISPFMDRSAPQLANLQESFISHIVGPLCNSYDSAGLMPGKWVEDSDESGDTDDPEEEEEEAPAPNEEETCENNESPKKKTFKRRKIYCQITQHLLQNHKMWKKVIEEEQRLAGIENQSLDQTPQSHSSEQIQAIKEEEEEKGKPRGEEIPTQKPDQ
row,SMILES,IC50 [nM]
1,CCCOCCn1c(=O)nc(NC2CCC(O)CC2)c2nnc(-c3ccc(OC)nc3)cc21 (stereo not drawn),> 2000

# System: not listed separately
# Test: Metabolic stability in human liver microsomes assessed as compound remaining after 1 hr
# Format: ADME, Microsome
# Details: read-out: Stability
# Summary of the method: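 Human liver microsomes; percent parent compound remaining after 1 h incubation.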
row,SMILES,remaining at 1 h [%]
1,CCCOCCn1c(=O)nc(NC2CCC(O)CC2)c2nnc(-c3ccc(OC)nc3)cc21 (stereo not drawn),72
2,CCCOCCn1c(=O)c(NC2CCC(O)CC2)nc2cnc(-c3ccc(OC)nc3)cc21 (stereo not drawn),84

# System: not listed separately
# Test: Solubility of the compound at pH 6.5
# Format: physicochemical
# Details: buffer
row,SMILES,solubility [µM]
1,CCCOCCn1c(=O)nc(NC2CCC(O)CC2)c2nnc(-c3ccc(OC)nc3)cc21 (stereo not drawn),> 100
2,CCCOCCn1c(=O)c(NC2CCC(O)CC2)nc2cnc(-c3ccc(OC)nc3)cc21 (stereo not drawn),21

# Biological target: cGMP-specific 3',5'-cyclic phosphodiesterase (Homo sapiens, UniProt O76074)
# Test: Inhibition of PDE5
# Details: not given
row,IC50 [nM],SMILES
1,0.05,CCCOCCn1c(=O)nc(NC2CCC(O)CC2)c2cnc(-c3ccc(OC)nc3)cc21 (stereo not drawn)
2,0.05,CCCOCCn1c(=O)c(NC2CCC(O)CC2)nc2cnc(-c3ccc(OC)nc3)cc21 (stereo not drawn)

row,SMILES,IC50 [nM]
1,CCCOCCn1c(=O)nc(NC2CCC(O)CC2)c2nnc(-c3ccc(OC)nc3)cc21 (stereo not drawn),0.02

# System: not listed separately
# Test: Clearance in rat at 2 mg/kg at pH 5
# Format: ADME, organism-based
# Design: dose 2 mg/kg
# Details: in vivo
row,SMILES,clearance [mL/min/kg]
1,CCCOCCn1c(=O)nc(NC2CCC(O)CC2)c2nnc(-c3ccc(OC)nc3)cc21 (stereo not drawn),2.4
2,CCCOCCn1c(=O)c(NC2CCC(O)CC2)nc2cnc(-c3ccc(OC)nc3)cc21 (stereo not drawn),5.5

# System: not listed separately
# Test: Oral bioavailability in rat at 2 mg/kg
# Format: ADME, organism-based
# Details: in vivo
row,SMILES,bioavailability [%]
1,CCCOCCn1c(=O)nc(NC2CCC(O)CC2)c2nnc(-c3ccc(OC)nc3)cc21 (stereo not drawn),85
2,CCCOCCn1c(=O)c(NC2CCC(O)CC2)nc2cnc(-c3ccc(OC)nc3)cc21 (stereo not drawn),50

# Biological target: Dual specificity calcium/calmodulin-dependent 3',5'-cyclic nucleotide phosphodiesterase 1A (Homo sapiens, UniProt P54750)
# Test: Inhibition of PDE1A
# Details: not given
row,SMILES,IC50 [nM]
1,CCCOCCn1c(=O)nc(NC2CCC(O)CC2)c2nnc(-c3ccc(OC)nc3)cc21 (stereo not drawn),> 2000

# Biological target: T1, Adenosine receptor A1 (Homo sapiens, UniProt P30542)
# T1 sequence (P30542 whole entry): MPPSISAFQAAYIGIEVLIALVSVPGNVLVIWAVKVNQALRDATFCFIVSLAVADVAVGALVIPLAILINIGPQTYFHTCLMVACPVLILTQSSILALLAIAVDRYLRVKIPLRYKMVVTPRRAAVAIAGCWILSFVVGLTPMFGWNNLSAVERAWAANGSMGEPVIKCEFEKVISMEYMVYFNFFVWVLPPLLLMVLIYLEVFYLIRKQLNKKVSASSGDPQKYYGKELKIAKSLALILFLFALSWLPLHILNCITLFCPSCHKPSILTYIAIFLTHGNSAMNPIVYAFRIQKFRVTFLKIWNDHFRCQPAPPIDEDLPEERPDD
# Test: Inhibition of adenosine A1 receptor
# Details: not given
row,SMILES,IC50 [nM]
1,CCCOCCn1c(=O)nc(NC2CCC(O)CC2)c2nnc(-c3ccc(OC)nc3)cc21 (stereo not drawn),440

# Biological target: CYP3A4 (Homo sapiens, UniProt P08684)
# Test: Inhibition of CYP3A4 at 3 uM
# Format: ADME
# Details: not given
# Sequence of CYP3A4 (P08684 whole entry): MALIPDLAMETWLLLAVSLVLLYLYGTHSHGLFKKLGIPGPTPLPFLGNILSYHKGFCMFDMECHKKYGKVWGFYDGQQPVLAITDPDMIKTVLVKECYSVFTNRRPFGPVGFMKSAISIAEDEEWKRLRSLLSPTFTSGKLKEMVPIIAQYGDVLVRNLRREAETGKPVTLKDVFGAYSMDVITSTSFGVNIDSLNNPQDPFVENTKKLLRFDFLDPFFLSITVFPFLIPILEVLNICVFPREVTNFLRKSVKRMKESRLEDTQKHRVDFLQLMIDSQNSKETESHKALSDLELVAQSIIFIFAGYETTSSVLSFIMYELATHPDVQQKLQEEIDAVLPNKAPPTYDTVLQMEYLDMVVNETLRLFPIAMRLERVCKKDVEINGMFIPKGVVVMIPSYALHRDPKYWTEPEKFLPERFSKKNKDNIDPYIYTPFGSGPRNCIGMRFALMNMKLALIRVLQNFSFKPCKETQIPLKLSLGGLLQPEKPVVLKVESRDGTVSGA
row,SMILES,inhibition at 3 µM [%]
1,CCCOCCn1c(=O)nc(NC2CCC(O)CC2)c2nnc(-c3ccc(OC)nc3)cc21 (stereo not drawn),23

# Biological target: 3',5'-cyclic-AMP phosphodiesterase 7B (Homo sapiens, UniProt Q9NP56)
# Test: Inhibition of PDE7B
# Details: not given
# Sequence of 3',5'-cyclic-AMP phosphodiesterase 7B (Q9NP56 whole entry): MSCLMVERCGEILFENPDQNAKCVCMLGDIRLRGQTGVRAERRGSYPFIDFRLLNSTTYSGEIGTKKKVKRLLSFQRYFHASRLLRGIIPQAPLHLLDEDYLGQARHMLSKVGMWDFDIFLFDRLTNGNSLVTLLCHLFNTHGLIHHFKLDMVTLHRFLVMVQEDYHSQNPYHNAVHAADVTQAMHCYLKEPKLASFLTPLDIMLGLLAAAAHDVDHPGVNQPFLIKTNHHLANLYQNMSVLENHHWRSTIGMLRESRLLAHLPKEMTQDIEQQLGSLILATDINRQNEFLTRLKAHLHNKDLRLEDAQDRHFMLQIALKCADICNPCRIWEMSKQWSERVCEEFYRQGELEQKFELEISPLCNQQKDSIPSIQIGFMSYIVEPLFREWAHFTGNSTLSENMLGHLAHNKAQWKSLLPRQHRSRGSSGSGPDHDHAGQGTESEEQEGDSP
row,SMILES,IC50 [nM]
1,CCCOCCn1c(=O)nc(NC2CCC(O)CC2)c2nnc(-c3ccc(OC)nc3)cc21 (stereo not drawn),> 2000

# Biological target: CYP2D6 (Homo sapiens, UniProt P10635)
# Test: Inhibition of CYP2D6 at 3 uM
# Format: ADME
# Details: not given
row,SMILES,inhibition at 3 µM [%]
1,CCCOCCn1c(=O)nc(NC2CCC(O)CC2)c2nnc(-c3ccc(OC)nc3)cc21 (stereo not drawn),5

# Biological target: High affinity cAMP-specific and IBMX-insensitive 3',5'-cyclic phosphodiesterase 8A (Homo sapiens, UniProt O60658)
# Test: Inhibition of PDE8A
# Details: not given
# Sequence of High affinity cAMP-specific and IBMX-insensitive 3',5'-cyclic phosphodiesterase 8A (O60658 whole entry): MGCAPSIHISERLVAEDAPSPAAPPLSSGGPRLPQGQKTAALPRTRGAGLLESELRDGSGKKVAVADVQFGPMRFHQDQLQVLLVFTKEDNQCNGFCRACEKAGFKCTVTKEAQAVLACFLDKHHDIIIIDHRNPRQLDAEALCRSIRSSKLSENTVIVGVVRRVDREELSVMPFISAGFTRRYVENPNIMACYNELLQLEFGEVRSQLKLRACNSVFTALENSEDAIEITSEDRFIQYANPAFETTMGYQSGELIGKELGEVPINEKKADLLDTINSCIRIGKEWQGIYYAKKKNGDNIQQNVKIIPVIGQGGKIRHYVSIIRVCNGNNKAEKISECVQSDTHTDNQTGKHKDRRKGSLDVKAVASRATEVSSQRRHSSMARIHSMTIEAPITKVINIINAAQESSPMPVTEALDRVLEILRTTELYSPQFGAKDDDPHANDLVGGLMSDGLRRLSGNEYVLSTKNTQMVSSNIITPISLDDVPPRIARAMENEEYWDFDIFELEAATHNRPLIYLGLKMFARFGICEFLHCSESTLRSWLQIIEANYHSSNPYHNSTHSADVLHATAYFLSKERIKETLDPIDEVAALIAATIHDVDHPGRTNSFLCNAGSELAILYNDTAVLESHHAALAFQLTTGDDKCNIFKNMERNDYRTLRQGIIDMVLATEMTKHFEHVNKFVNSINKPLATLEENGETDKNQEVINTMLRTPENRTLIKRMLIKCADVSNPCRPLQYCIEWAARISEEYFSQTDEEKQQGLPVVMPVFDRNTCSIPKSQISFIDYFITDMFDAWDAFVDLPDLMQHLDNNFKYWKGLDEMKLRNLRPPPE
row,SMILES,IC50 [nM]
1,CCCOCCn1c(=O)nc(NC2CCC(O)CC2)c2nnc(-c3ccc(OC)nc3)cc21 (stereo not drawn),> 2000

# System: not listed separately
# Test: Inhibition of PDE9
# Details: not given
row,SMILES,IC50 [nM]
1,CCCOCCn1c(=O)nc(NC2CCC(O)CC2)c2nnc(-c3ccc(OC)nc3)cc21 (stereo not drawn),> 2000

# Biological target: 3',5'-cyclic-AMP phosphodiesterase 4A (Homo sapiens, UniProt P27815)
# Test: Inhibition of PDE4A
# Details: not given
row,SMILES,IC50 [nM]
1,CCCOCCn1c(=O)nc(NC2CCC(O)CC2)c2nnc(-c3ccc(OC)nc3)cc21 (stereo not drawn),> 2000

# System: not listed separately
# Test: Volume of distribution in rat
# Format: ADME, organism-based
# Details: in vivo
row,SMILES,Vd [L/kg]
1,CCCOCCn1c(=O)nc(NC2CCC(O)CC2)c2nnc(-c3ccc(OC)nc3)cc21 (stereo not drawn),0.6
2,CCCOCCn1c(=O)c(NC2CCC(O)CC2)nc2cnc(-c3ccc(OC)nc3)cc21 (stereo not drawn),1.35

# Biological target: High affinity cAMP-specific and IBMX-insensitive 3',5'-cyclic phosphodiesterase 8B (Homo sapiens, UniProt O95263)
# Test: Inhibition of PDE8B
# Details: not given
row,SMILES,IC50 [nM]
1,CCCOCCn1c(=O)nc(NC2CCC(O)CC2)c2nnc(-c3ccc(OC)nc3)cc21 (stereo not drawn),> 2000

# System: Rattus norvegicus
# Test: Antihypertensive activity in spontaneous hypertensive rat assessed as reduction in systolic blood pressure at 20 mg/kg measured after 24 hrs
# Format: functional, Artery
# Details: not given
row,SMILES,Activity [mmHg]
1,CCCOCCn1c(=O)nc(NC2CCC(O)CC2)c2nnc(-c3ccc(OC)nc3)cc21 (stereo not drawn),20

# Biological target: CYP2C9 (Homo sapiens, UniProt P11712)
# Test: Inhibition of CYP2C9 at 3 uM
# Format: ADME
# Details: not given
# Sequence of CYP2C9 (P11712 whole entry): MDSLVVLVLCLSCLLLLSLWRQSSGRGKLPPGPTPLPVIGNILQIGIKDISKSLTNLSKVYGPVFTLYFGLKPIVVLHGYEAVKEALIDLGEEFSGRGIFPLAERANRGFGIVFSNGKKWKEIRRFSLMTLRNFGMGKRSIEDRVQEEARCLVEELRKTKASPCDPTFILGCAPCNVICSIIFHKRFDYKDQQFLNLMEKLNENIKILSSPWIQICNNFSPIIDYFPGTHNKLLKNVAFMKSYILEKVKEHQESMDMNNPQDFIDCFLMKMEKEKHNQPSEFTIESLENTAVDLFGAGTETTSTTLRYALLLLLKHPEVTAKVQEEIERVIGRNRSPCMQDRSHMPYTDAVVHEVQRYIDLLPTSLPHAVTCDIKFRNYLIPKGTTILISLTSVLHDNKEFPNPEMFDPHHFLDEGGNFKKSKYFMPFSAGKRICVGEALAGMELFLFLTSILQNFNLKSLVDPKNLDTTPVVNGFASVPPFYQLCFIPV
row,SMILES,inhibition at 3 µM [%]
1,CCCOCCn1c(=O)nc(NC2CCC(O)CC2)c2nnc(-c3ccc(OC)nc3)cc21 (stereo not drawn),9

# Biological target: High affinity 3',5'-cyclic-AMP phosphodiesterase 7A (Homo sapiens, UniProt Q13946)
# Test: Inhibition of PDE7A
# Details: not given
row,SMILES,IC50 [nM]
1,CCCOCCn1c(=O)nc(NC2CCC(O)CC2)c2nnc(-c3ccc(OC)nc3)cc21 (stereo not drawn),> 2000

# Biological target: 3',5'-cyclic-AMP phosphodiesterase 4B (Homo sapiens, UniProt Q07343)
# Test: Inhibition of PDE4B
# Details: not given
row,SMILES,IC50 [nM]
1,CCCOCCn1c(=O)nc(NC2CCC(O)CC2)c2nnc(-c3ccc(OC)nc3)cc21 (stereo not drawn),> 2000

# Biological target: 3',5'-cyclic-AMP phosphodiesterase 4C (Homo sapiens, UniProt Q08493)
# Test: Inhibition of PDE4C
# Details: not given
row,SMILES,IC50 [nM]
1,CCCOCCn1c(=O)nc(NC2CCC(O)CC2)c2nnc(-c3ccc(OC)nc3)cc21 (stereo not drawn),> 2000

# System: not listed separately
# Test: Selectivity ratio of IC50 for PDE11 to IC50 for PDE5
# Details: not given
# Summary of the method: as §1
row,Ratio IC50,SMILES
1,3950,CCCOCCn1c(=O)nc(NC2CCC(O)CC2)c2cnc(-c3ccc(OC)nc3)cc21 (stereo not drawn)
2,4860,CCCOCCn1c(=O)c(NCCN2CCOCC2)nc2cnc(-c3ccc(OC)nc3)cc21
3,1320,CCCOCCn1c(=O)c(NC2CCC(O)CC2)nc2cnc(-c3ccc(OC)nc3)cc21 (stereo not drawn)

row,SMILES,Ratio IC50
1,CCCOCCn1c(=O)nc(NC2CCC(O)CC2)c2nnc(-c3ccc(OC)nc3)cc21 (stereo not drawn),741

# Biological target: cGMP-inhibited 3',5'-cyclic phosphodiesterase 3B (Homo sapiens, UniProt Q13370)
# Test: Inhibition of PDE3B
# Details: not given
row,SMILES,IC50 [nM]
1,CCCOCCn1c(=O)nc(NC2CCC(O)CC2)c2nnc(-c3ccc(OC)nc3)cc21 (stereo not drawn),> 2000

# Species on record: Rattus norvegicus
# Test: Unbound volume of distribution in rat
# Format: ADME, organism-based
# Details: in vivo
row,SMILES,Vdu [L/kg]
1,CCCOCCn1c(=O)nc(NC2CCC(O)CC2)c2nnc(-c3ccc(OC)nc3)cc21 (stereo not drawn),4.8
2,CCCOCCn1c(=O)c(NC2CCC(O)CC2)nc2cnc(-c3ccc(OC)nc3)cc21 (stereo not drawn),96

# Biological target: Dual specificity calcium/calmodulin-dependent 3',5'-cyclic nucleotide phosphodiesterase 1C (Homo sapiens, UniProt Q14123)
# Test: Inhibition of PDE1C
# Details: not given
# Sequence of Dual specificity calcium/calmodulin-dependent 3',5'-cyclic nucleotide phosphodiesterase 1C (Q14123 whole entry): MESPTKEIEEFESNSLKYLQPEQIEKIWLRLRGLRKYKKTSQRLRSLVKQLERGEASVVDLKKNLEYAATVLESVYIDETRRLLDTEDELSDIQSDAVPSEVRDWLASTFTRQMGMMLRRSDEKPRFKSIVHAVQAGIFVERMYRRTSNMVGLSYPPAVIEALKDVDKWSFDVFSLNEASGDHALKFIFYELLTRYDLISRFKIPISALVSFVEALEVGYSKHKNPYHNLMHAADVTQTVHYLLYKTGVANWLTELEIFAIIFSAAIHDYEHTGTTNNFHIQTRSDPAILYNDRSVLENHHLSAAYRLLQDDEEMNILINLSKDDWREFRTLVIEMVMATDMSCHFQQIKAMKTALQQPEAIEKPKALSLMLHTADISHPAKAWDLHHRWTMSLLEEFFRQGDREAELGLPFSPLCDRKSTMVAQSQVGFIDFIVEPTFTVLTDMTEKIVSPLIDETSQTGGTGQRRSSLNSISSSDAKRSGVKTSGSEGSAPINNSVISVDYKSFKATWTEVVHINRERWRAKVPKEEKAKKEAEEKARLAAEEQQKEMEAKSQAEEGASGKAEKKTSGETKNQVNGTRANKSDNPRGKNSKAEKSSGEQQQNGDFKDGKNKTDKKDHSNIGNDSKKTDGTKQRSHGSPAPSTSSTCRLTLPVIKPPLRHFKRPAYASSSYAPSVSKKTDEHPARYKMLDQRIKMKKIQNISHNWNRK
row,SMILES,IC50 [nM]
1,CCCOCCn1c(=O)nc(NC2CCC(O)CC2)c2nnc(-c3ccc(OC)nc3)cc21 (stereo not drawn),> 2000

# Biological target: Acetylcholinesterase (Homo sapiens, UniProt P22303)
# Test: Inhibition of acetylcholinesterase
# Details: not given
# Sequence of Acetylcholinesterase (P22303 whole entry): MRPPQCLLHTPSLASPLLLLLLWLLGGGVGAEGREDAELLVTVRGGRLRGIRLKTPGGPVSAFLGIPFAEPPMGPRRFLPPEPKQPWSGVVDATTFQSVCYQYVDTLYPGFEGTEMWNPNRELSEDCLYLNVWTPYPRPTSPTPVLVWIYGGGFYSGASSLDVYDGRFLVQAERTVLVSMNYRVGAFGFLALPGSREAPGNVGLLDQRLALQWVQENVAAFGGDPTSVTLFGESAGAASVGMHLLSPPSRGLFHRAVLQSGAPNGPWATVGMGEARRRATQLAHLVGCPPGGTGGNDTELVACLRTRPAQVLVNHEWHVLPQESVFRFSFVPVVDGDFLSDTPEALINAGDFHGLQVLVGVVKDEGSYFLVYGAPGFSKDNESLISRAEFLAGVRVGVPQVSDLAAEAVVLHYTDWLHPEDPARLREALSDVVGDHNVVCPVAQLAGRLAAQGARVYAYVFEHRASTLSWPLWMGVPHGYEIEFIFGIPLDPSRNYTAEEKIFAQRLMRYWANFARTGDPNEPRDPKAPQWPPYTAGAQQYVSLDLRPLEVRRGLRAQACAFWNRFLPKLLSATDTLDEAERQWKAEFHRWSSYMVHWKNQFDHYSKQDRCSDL
row,SMILES,IC50 [nM]
1,CCCOCCn1c(=O)nc(NC2CCC(O)CC2)c2nnc(-c3ccc(OC)nc3)cc21 (stereo not drawn),5600

# System: not listed separately
# Test: Volume of distribution in dog
# Format: ADME, organism-based, Canis lupus familiaris
# Details: in vivo
# Summary of the method: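 Volume of distribution expressed in L/kg.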
row,SMILES,Vd [L/kg]
1,CCCOCCn1c(=O)nc(NC2CCC(O)CC2)c2nnc(-c3ccc(OC)nc3)cc21 (stereo not drawn),0.3
2,CCCOCCn1c(=O)c(NC2CCC(O)CC2)nc2cnc(-c3ccc(OC)nc3)cc21 (stereo not drawn),3.5
